# According to ChEMBL document CHEMBL1944570, “Discovery of 4''-ether linked azithromycin-quinolone hybrid series: influence of the central linker on the antibacterial activity” (ACS Med Chem Lett, 2011):
# Key:
# [1] = Inhibition of Escherichia coli DNA gyrase-mediated supercoiling of relaxed pBR322 DNA
# [2] = test system: Staphylococcus aureus; test: Antibacterial activity against ciprofloxacin-resistant Staphylococcus aureus by agar microdilution method; format: functional
# In short: (§1)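 MIC by agar microdilution following NCCLS standards; strains drawn from the PLIVA Research Institute culture collection. MIC reported in μg/mL.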
# [3] = test system: Streptococcus pyogenes; test: Antibacterial activity against erythromycin-susceptible Streptococcus pyogenes by agar microdilution method; format: functional; in short: as §1
# [4] = Inhibition of Escherichia coli topoisomerase 4-mediated relaxation of supercoiled pBR322 DNA
# [5] = Inhibition of protein synthesis using Escherichia coli S30 extracts preincubated for 10 mins measured after 50 mins by luciferase reporter gene assay; format: functional
# [6] = test system: Haemophilus influenzae; test: Antibacterial activity against Haemophilus influenzae B0529 by agar microdilution method; format: functional
# In short: (§2)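 Agar microdilution MIC per NCCLS standards against strains from the Pliva Research Institute culture collection; values in µg/mL. Panel included erythromycin-susceptible strains and strains with inducible or constitutive MLS resistance.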
# [7] = test system: Streptococcus pneumoniae; test: Antibacterial activity against erythromycin-susceptible Streptococcus pneumoniae by agar microdilution method; format: functional; in short: as §1
# [8] = test system: Streptococcus pyogenes; test: Antibacterial activity against constitutive MLS resistant Streptococcus pyogenes by agar microdilution method; format: functional; in short: as §1
# [9] = test system: Staphylococcus aureus; test: Antibacterial activity against constitutive MLS resistant Staphylococcus aureus by agar microdilution method; format: functional; in short: as §1
# [10] = test system: Moraxella catarrhalis; test: Antibacterial activity against Moraxella catarrhalis by agar microdilution method; format: functional; in short: as §2
# [11] = test system: Staphylococcus aureus; test: Antibacterial activity against erythromycin-susceptible Staphylococcus aureus by agar microdilution method; format: functional; in short: as §2
# [12] = test system: Staphylococcus aureus; test: Antibacterial activity against efflux mediated macrolide resistant Staphylococcus aureus by agar microdilution method; format: functional; in short: as §1
# [13] = test system: Staphylococcus aureus; test: Antibacterial activity against Staphylococcus aureus with inducible resistance to MLS by agar microdilution method; format: functional; in short: as §1
# [14] = test system: Streptococcus pneumoniae; test: Antibacterial activity against constitutive MLS resistant Streptococcus pneumoniae by agar microdilution method; format: functional; in short: as §1
# [15] = test system: Streptococcus pyogenes; test: Antibacterial activity against efflux mediated macrolide resistant Streptococcus pyogenes by agar microdilution method; format: functional; in short: as §1
# [16] = test system: Streptococcus pyogenes; test: Antibacterial activity against Streptococcus pyogenes with inducible resistance to MLS by agar microdilution method; format: functional; in short: as §1
# [17] = test system: Streptococcus pneumoniae; test: Antibacterial activity against efflux mediated macrolide resistant Streptococcus pneumoniae by agar microdilution method; format: functional; in short: as §1
Structure (SMILES),IC50 [1] [µM],MIC [2] [µg/mL],MIC [3] [µg/mL],IC50 [4] [µM],IC50 [5] [µM],MIC [6] [µg/mL],MIC [7] [µg/mL],MIC [8] [µg/mL],MIC [9] [µg/mL],MIC [10] [µg/mL],MIC [11] [µg/mL],MIC [12] [µg/mL],MIC [13] [µg/mL],MIC [14] [µg/mL],MIC [15] [µg/mL],MIC [16] [µg/mL],MIC [17] [µg/mL]
CC[C@H]1OC(=O)[C@H](C)[C@@H](O[C@H]2C[C@@](C)(OC)[C@@H](OCCNCCOCCNc3cc4c(=O)c(C(=O)O)cn(C5CC5)c4cc3Cl)[C@H](C)O2)[C@H](C)[C@@H](O[C@@H]2O[C@H](C)C[C@H](N(C)C)[C@H]2O)[C@](C)(O)C[C@@H](C)CN(C)[C@H](C)[C@H]2OC(=O)O[C@@]21C,70,32,≤ 0.125,60,0.28,0.5,≤ 0.125,0.5,32,≤ 0.125,≤ 0.125,0.25,0.25,–,–,–,–
CC[C@H]1OC(=O)[C@H](C)[C@@H](O[C@H]2C[C@@](C)(OC)[C@@H](OCCNCCOCCNc3cc4c(=O)c(C(=O)O)cn(C5CC5)c4cc3Cl)[C@H](C)O2)[C@H](C)[C@@H](O[C@@H]2O[C@H](C)C[C@H](N(C)C)[C@H]2O)[C@](C)(O)C[C@@H](C)CN(C)[C@H](C)[C@@H](O)[C@]1(C)O,60,≥ 64,≤ 0.125,50,0.35,0.5,≤ 0.125,1,64,0.125,≤ 0.125,0.5,0.25,0.25,0.125,–,–
CC[C@H]1OC(=O)[C@H](C)[C@@H](O[C@H]2C[C@@](C)(OC)[C@@H](OCCCC(=O)NCCNc3cc4c(cc3F)c(=O)c(C(=O)O)cn4C3CC3)[C@H](C)O2)[C@H](C)[C@@H](O[C@@H]2O[C@H](C)C[C@H](N(C)C)[C@H]2O)[C@](C)(O)C[C@@H](C)CN(C)[C@H](C)[C@@H](O)[C@]1(C)O,–,≥ 64,1,–,–,8,1,16,64,2,8,16,8,1,16,1,4
CC[C@H]1OC(=O)[C@H](C)[C@@H](O[C@H]2C[C@@](C)(OC)[C@@H](OCCCC(=O)NCCOCCNc3cc4c(cc3F)c(=O)c(C(=O)O)cn4C3CC3)[C@H](C)O2)[C@H](C)[C@@H](O[C@@H]2O[C@H](C)C[C@H](N(C)C)[C@H]2O)[C@](C)(O)C[C@@H](C)CN(C)[C@H](C)[C@@H](O)[C@]1(C)O,–,≥ 64,0.25,–,–,16,0.5,4,64,8,16,32,64,8,2,0.25,0.25
CC[C@H]1OC(=O)[C@H](C)[C@@H](O[C@H]2C[C@@](C)(OC)[C@@H](OCCCC(=O)NCCOCCOCCNc3cc4c(=O)c(C(=O)O)cn(C5CC5)c4cc3Cl)[C@H](C)O2)[C@H](C)[C@@H](O[C@@H]2O[C@H](C)C[C@H](N(C)C)[C@H]2O)[C@](C)(O)C[C@@H](C)CN(C)[C@H](C)[C@@H](O)[C@]1(C)O,–,≥ 64,0.25,–,–,8,≤ 0.125,4,64,2,16,8,64,64,1,0.5,0.25
CC[C@H]1OC(=O)[C@H](C)[C@@H](O[C@H]2C[C@@](C)(OC)[C@@H](O)[C@H](C)O2)[C@H](C)[C@@H](O[C@@H]2O[C@H](C)C[C@H](N(C)C)[C@H]2O)[C@](C)(O)C[C@@H](C)CN(C)[C@H](C)[C@@H](O)[C@]1(C)O [AZITHROMYCIN],–,≥ 64,≤ 0.125,–,–,1,≤ 0.125,> 64,> 64,0.25,1,> 64,> 64,> 64,1,8,4
